Screening results deposited in PubChem by Broad Institute.
S100A4 inh HTS = blocks human S100A4 binding to myosin IIA peptide; inhibition, % at 10.7 µM; S100A4/TAMRA-MyoIIA peptide fluorescence polarization; hit rate 0.14% among 360,000; P26447;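 active = mean inhibition of at least 70% across replicates, with every replicate also reaching that level; inconclusive = mean inhibition reaches 70% but some replicates fall short; inactive = mean inhibition below 70%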
Target sequence (P26447 whole entry, looked up): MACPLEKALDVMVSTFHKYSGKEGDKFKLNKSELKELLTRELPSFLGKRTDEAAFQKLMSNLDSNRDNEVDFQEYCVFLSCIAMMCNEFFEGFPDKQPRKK
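Assay system: human S100A4 monomer with TAMRA-labelled myosin IIA peptide / Buffer or medium: Calcium-containing HEPES buffer, pH 7.2 / Reagent: TAMRA-labelled myosin IIA heavy-chain peptide probe, 5 nM / Compound: one dose per compound / Timing: polarization read 5 min after assay mix addition, stable 5–60 min / Benchmarks: neutral control DMSO, positive control TFP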
Ecoli rRNA inh = inhibitors of bacterial rRNA selective over humanized ribosomes; hit rate 1.6% among 350,000; AID 720706; GFP signal change (wild-type ribosome), % (no concentration beside the values); E. coli WT GFP vs humanized-ribosome RFP mutants, fluorescence, 24 h; stronger effect = lower value; DMSO median 0, no signal -100;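 active = significant combined selectivity score with lowered wild-type GFP, culture density cut under 30%, mutant RFP and density less affected; inactive = any of these conditions unmet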
SIRT5 inh = blocks human SIRT5 desuccinylation of peptide. Purified SirT5, succinyl-peptide AMC, trypsin-coupled fluorescence. inhibition, % at 15 µM. hit rate 1.1% among 330,000; in the data active = inhibition above about 15%; inconclusive = no clear call, values can overlap the other calls
Target sequence (Q9NXA8 whole entry, looked up): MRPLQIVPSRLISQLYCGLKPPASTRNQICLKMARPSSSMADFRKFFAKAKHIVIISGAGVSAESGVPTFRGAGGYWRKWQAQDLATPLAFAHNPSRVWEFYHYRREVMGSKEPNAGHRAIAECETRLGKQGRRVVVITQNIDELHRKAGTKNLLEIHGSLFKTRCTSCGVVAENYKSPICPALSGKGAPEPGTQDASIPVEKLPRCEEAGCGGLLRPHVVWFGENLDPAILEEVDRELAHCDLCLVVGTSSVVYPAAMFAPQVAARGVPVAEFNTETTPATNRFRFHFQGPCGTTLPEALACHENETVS
F508del corr = correctors of CFTR F508del function in bronchial epithelial cells; hit rate 0.36% among 350,000; CFBE cells, YFP halide quenching; stimulated with forskolin plus potentiator P3; % fluorescence drop versus neutral controls; AID 720511; activity (quench increase), % at 7.58 µM;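 active = mean added fluorescence quench of at least 8% versus neutral control, with both replicates also reaching 8%; inconclusive = only one of the mean or replicate conditions met; inactive = mean below 8% and not both replicates reaching 8%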;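 also: cells transiently co-express mutant CFTR-F508del with the halide-sensitive YFP; corrector assay measuring rescue of mutant channel to the surface after 24 h compound exposure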
ERAP1 HTS inh = blocks human ERAP1 aminopeptidase activity; hit rate 0.15% among 340,000; inhibition, % at 10.7 µM; AID 652197; recombinant ERAP1, Leu-AMC fluorescence, 60 min;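 active = mean replicate inhibition of at least 30%, or all replicates individually reaching that 30% level; inactive = mean below 30% and not every replicate reaching it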
A number is an active result; - = inactive; ? = inconclusive; . = no result given. Sampled rows, rich in hits. Any-hit rate of the full collection: about 3.1%.

SMILES | S100A4 inh HTS | Ecoli rRNA inh | SIRT5 inh | F508del corr | ERAP1 HTS inh
CN(C)c1ccc2c(c1)[C@H]1C[C@H](CC(=O)NCc3ccncc3)O[C@H](CO)[C@H]1O2 | - | - | - | - | -
Cc1nc2c(C#N)c(-c3ccc(Cl)cc3)ccn2n1 | - | - | - | - | -
CCNc1nc(C#N)nc2c1ncn2-c1cc(F)cc(F)c1 | - | - | 24.6 | - | -
CC(=O)Nc1ccc(C2(c3ccc(NC(C)=O)cc3)NC(=O)c3ccccc32)cc1 | - | - | - | - | -
COc1cccc(-c2ccc([C@H]3[C@@H](CO)N4CCCCN(CC5CCOCC5)C[C@H]34)cc2)c1 | - | . | . | - | -
CCCNC(=O)C[C@H]1CC[C@@H]2[C@H](COc3ccc(NC(=O)Nc4ccccc4)cc3C(=O)N2C)O1 | . | - | . | - | .
O=C(C[C@@H]1CC[C@H]2[C@@H](COC[C@H](O)CN2Cc2ccccc2F)O1)N[C@H]1CCN(Cc2ccccc2)C1 | - | - | - | - | -
N#CC1CN(C(c2ccccc2)c2ccccc2)C1 | - | - | - | - | -
O=C(C[C@H]1C=C[C@H](NC(=O)CCN2CCCCC2)[C@H](CO)O1)Nc1nccs1 | 131 | - | - | - | -
CC(=O)Nc1cn(-c2ccccc2)nc1-c1ccccc1 | - | - | - | - | .
CC(=O)c1cnn(-c2ccccc2)c1C | - | - | - | - | -
O=C(O)c1ccccc1NS(=O)(=O)c1ccc(NN=Cc2ccccc2F)c([N+](=O)[O-])c1 | - | - | 17.3 | - | -
Oc1ccccc1N=N/C(=N/Nc1ccccc1O)c1ccccc1 | - | - | - | - | -
COc1cccc(NC(=O)N2CC(=O)N3[C@H](CO)[C@@H](c4ccc(C#CCC5CCCC5)cc4)[C@H]3C2)c1 | - | - | 22 | - | -
O=C(N/N=C/c1cccs1)c1cc(C2CC2)nc2ccccc12 | - | - | . | 12 | -
O=C(Nc1ccc(F)cc1)N[C@@H]1C[C@@H]2O[C@@H](CO)CC[C@@H]2O[C@@H]1CCc1ccc(C2=CCCC2)cc1 | . | . | . | - | .
COCC(=O)N1C[C@H]2[C@@H](c3ccccc31)[C@@H](CO)N2C(=O)Nc1ccccc1F | 102 | - | - | - | -
Cc1ccc(-n2c(SCC(=O)N3CC(=O)Nc4ccccc43)nc3ccccc3c2=O)cc1C | - | - | - | . | -
COc1ccc(S(=O)(=O)N(C)C[C@H]2OCCCC[C@H](C)Oc3ccc(NS(=O)(=O)c4ccc(F)cc4)cc3C(=O)N([C@@H](C)CO)C[C@H]2C)cc1 | - | - | 23 | - | -
CC(C)CC#Cc1ccc([C@@H]2[C@H]3CN(C(=O)Cc4cccnc4)CC(=O)N3[C@H]2CO)cc1 | - | - | - | - | -
O=c1c2ccccc2sc2c(CO)ccc(NCCN3CCCCC3)c12 | - | . | - | 17.4 | -
O=C(CCN1CCCCC1)N[C@H]1C=C[C@@H](CC(=O)N2CCC(Cc3ccccc3)CC2)O[C@@H]1CO | - | - | - | - | -
Fc1ccc(COc2ccc(C(=S)N3CCCC3)cc2)cc1 | - | - | - | - | -
C[C@@H]1CN([C@H](C)CO)C(=O)c2cc(NC(=O)NC3CCCCC3)ccc2O[C@@H](C)CCCCO[C@@H]1CN(C)Cc1ccc(C(=O)O)cc1 | - | - | - | - | -
O=C(C[C@H]1CC[C@@H]2[C@H](COC[C@@H](O)CN2C(=O)Nc2ccc(F)cc2)O1)NCCc1ccccc1 | 106 | - | - | - | -
SMILES | S100A4 inh HTS | Ecoli rRNA inh | SIRT5 inh | F508del corr | ERAP1 HTS inh
COc1ccc(S(=O)(=O)Nc2ccc3c(c2)C(=O)N([C@@H](C)CO)C[C@H](C)[C@@H](CN(C)Cc2ccc(C(F)(F)F)cc2)OCCCC[C@H](C)O3)cc1 | - | - | 17 | - | -
COc1ccc(C#Cc2ccc([C@H]3[C@@H](CO)N4C(=O)CN(C(C)=O)C[C@H]34)cc2)cc1 | - | - | 26 | - | .
COc1ccccc1NS(=O)(=O)c1cccc(C(=O)NCC(c2ccccc2OC)N2CCCC2)c1 (stereo unspecified) | - | - | 15 | - | -
Cc1noc(C)c1S(=O)(=O)N(C)C[C@@H]1OCCCC[C@H](C)Oc2ccc(NS(C)(=O)=O)cc2C(=O)N([C@H](C)CO)C[C@@H]1C | - | - | - | - | -
CCN(c1ccc(OCC(=O)OCC(=O)c2c(N)n(C)c(=O)n(C)c2=O)cc1)S(=O)(=O)c1ccccc1 | - | -15 | - | - | -
C[C@@H]1CN([C@@H](C)CO)C(=O)c2cccc(NC(=O)C3CC3)c2O[C@@H]1CN(C)S(C)(=O)=O | 124 | - | - | - | -
CCC(=O)Nc1cccc(NC(=S)NC(=O)c2ccc(C)cc2)c1 | - | - | - | - | -
NC(=O)c1nnsc1Sc1c(C(N)=O)nnn1-c1cccc(N)c1 | - | -27.1 | - | - | -
CCCCNc1cc(C(=O)O)cc(S(N)(=O)=O)c1Oc1ccccc1 | - | . | - | 8.6 | -
COCC(=O)Nc1ccc2c(c1)C(=O)N(C)C[C@H](OC)[C@H](C)CN(Cc1cccnc1)[C@H](C)CO2 | - | - | - | - | -
CCOc1ccc(OCc2cccc(C(=O)N3CCCC3)c2)cc1 | - | - | . | . | -
COc1ccccc1S(=O)(=O)N1C[C@H](O)COC[C@H]2O[C@H](CC(=O)O)CC[C@@H]21 | - | - | - | - | -
CCCNC(=O)[C@H]1N[C@H]2c3ccc(C4=CCCCC4)c(=O)n3C[C@H]2[C@@H]1CO | - | - | 17 | - | -
CCOc1ccc2nc(SCC(=O)NCc3ccc(OC)cc3)[nH]c2c1 | - | - | 27 | - | -
C[C@@H]1CN([C@@H](C)CO)C(=O)c2cc(NC(=O)Nc3ccccc3)ccc2O[C@@H](C)CCCCO[C@@H]1CN(C)C(=O)CCCN(C)C | - | - | - | - | -
O=C(N[C@H]1CC[C@H](CC(=O)N2CCc3ccccc3C2)O[C@H]1CO)C1CCC1 | - | - | - | - | -
O=C(COc1ccc2ccccc2c1)Nc1nccs1 | - | -21.5 | - | - | -
CCOC(=O)Cc1csc(NC(=O)c2cc3ccccc3o2)n1 | - | -19.2 | - | - | -
N#C/C(=C/c1ccc(N2CCCCC2)o1)C(=O)Nc1ccc2ccccc2c1 | - | - | - | 9.6 | -
COc1ccc(S(=O)(=O)Nc2ccc3c(c2)C(=O)N([C@H](C)CO)C[C@@H](C)[C@H](CN(C)Cc2ccc(C(F)(F)F)cc2)OCCCC[C@H](C)O3)cc1 | - | - | 15 | - | -
COc1cc(CN2CC3(CN(C(=O)c4cccnc4)C3)c3c([nH]c4cc(OC)ccc34)[C@@H]2CO)cc(OC)c1 | - | - | - | - | -
Cn1nc(C(=O)Nc2ccc(S(=O)(=O)N3CCCCC3)cc2)c2ccccc2c1=O | - | -21.4 | - | - | -
